Reference: ChEMBL document CHEMBL1141193, “Design, synthesis, and biological evaluation of hybrid molecules containing alpha-methylene-gamma-butyrolactones and alpha-bromoacryloyl moieties” (J Med Chem, 2005)
Active and inactive are the calls of the source. No cut-off for these calls is given here.

Key:
Type in all cases: functional, cell-based
L1210 = experiment: In vitro antiproliferative activity against murine lymphocytic L1210 leukemia cell line; conditions: Mus musculus
How it was run: (§1)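 Exponentially growing cells in RPMI 1640 with 10% FCS, 2 mM L-glutamine, […] and penicillin/streptomycin. Exposed to increasing drug concentrations, diluted from a 1 mg/mL DMSO stock. Cell number per mL was counted by Coulter counter after 48 h, using duplicate cultures per concentration and at least three repeats. IC50 = 50% growth inhibition versus untreated controls, reported as mean ± SE.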

K562 = experiment: In vitro antiproliferative against human chronic myelogenous K562 cell line; how it was run: as §1
HL-60 [1] = experiment: Condensation of chromatin in HL60 cells at 1 uM for 12 hrs; conditions: Homo sapiens
How it was run: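 HL-60 cells exposed to 1 µM compound for 12 h, then DNA stained with Hoechst 33258. Chromatin condensation and apoptotic bodies were examined by fluorescence microscopy. Apoptotic nuclei were counted quantitatively in triplicate, and the experiment was repeated once.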

HL-60 [2] = experiment: In vitro antiproliferative activity against human HL60 myeloid leukemia cell line by MTT assay
HL-60 [3] = experiment: Cytochrome c release in HL60 cells by immunoblotting at 1 uM; conditions: Homo sapiens
How it was run: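 HL-60 cells treated with 1 or 3 µM compound and harvested at 12 h. Cytosolic lysates were immunoblotted with anti-cytochrome c antibody, looking for the 15 kDa band. β-actin served as loading control.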

HL-60 [4] = experiment: DNA fragmentation in HL60 cells by ethidium bromide staining at 1 uM for 12 hrs; conditions: Homo sapiens
HL-60 [5] = experiment: PARP hydrolysis in HL60 cells by an immunoblot assay; conditions: Homo sapiens
How it was run: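 HL-60 cell lysates, equal protein per lane, were run on SDS-PAGE and blotted with an anti-PARP monoclonal antibody to detect PARP cleavage. Etoposide was the positive control.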

PBMC = experiment: In vitro antiproliferative activity against human PBM cell line by MTT assay
How it was run: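 PBMCs isolated from anticoagulant-treated blood of healthy human donors. Cells were cultured with or without compound for 24 h, and growth was read by MTT dye-reduction assay. IC50 taken from dose-response curves of at least two independent experiments, each in triplicate determinations, as mean ± SE.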

SMILES | IC50 (L1210) [nM] | IC50 (K562) [nM] | Activity (HL-60 [1]) | IC50 (HL-60 [2]) [nM] | Activity (HL-60 [3]) | Activity (HL-60 [4]) | Activity (HL-60 [5]) | IC50 (PBMC) [nM]
C=C(Br)C(=O)Nc1ccc2oc(C(=O)O)cc2c1 | 2950 | 7250 | – | – | – | – | – | –
C=C(Br)C(=O)Nc1ccc2sc(C(=O)O)cc2c1 | 4500 | 5000 | – | – | – | – | – | –
C=C(Br)C(=O)Nc1ccc2c(c1)cc(C(=O)O)n2C | 2070 | 3370 | – | – | – | – | – | –
C=C(Br)C(=O)Nc1ccc2[nH]c(C(=O)NCCNC(=O)c3cc(OCC4(c5ccccc5)CC(=C)C(=O)O4)nn3C)cc2c1 (configuration not stated) | 850 | 630 | – | – | – | – | – | –
C=C(Br)C(=O)Nc1ccc2oc(C(=O)NCCNC(=O)c3cc(OCC4(c5ccc(Cl)cc5)CC(=C)C(=O)O4)nn3C)cc2c1 (configuration not stated) | 550 | 710 | – | – | – | – | – | –
C=C(Br)C(=O)Nc1ccc2sc(C(=O)NCCNC(=O)c3cc(OCC4(c5ccccc5)CC(=C)C(=O)O4)nn3C)cc2c1 (configuration not stated) | 290 | 270 | – | – | – | – | – | –
C=C(Br)C(=O)Nc1ccc2sc(C(=O)NCCNC(=O)c3cc(OCC4(c5ccc(-c6ccccc6)cc5)CC(=C)C(=O)O4)nn3C)cc2c1 (configuration not stated) | 290 | 380 | Active | 360 | Active | Active | Active | 8610
C=C(Br)C(=O)Nc1ccc2[nH]c(C(=O)O)cc2c1 | 4300 | 5600 | – | – | – | – | – | –
C=C1CC(COc2cc(C(=O)O)n(C)n2)(c2ccccc2)OC1=O (configuration not stated) | > 10000 | > 10000 | – | – | – | – | – | –
C=C(Br)C(=O)Nc1ccc2c(c1)cc(C(=O)NCCNC(=O)c1cc(OCC3(c4ccccc4)CC(=C)C(=O)O3)nn1C)n2C (configuration not stated) | 50 | 80 | Active | 110 | Active | Active | Active | 2520
C=C(Br)C(=O)Nc1ccc2oc(C(=O)NCCNC(=O)c3cc(OCC4(c5ccc(-c6ccccc6)cc5)CC(=C)C(=O)O4)nn3C)cc2c1 (configuration not stated) | 270 | 410 | – | – | – | – | – | –
C=C(Br)C(=O)Nc1ccc2oc(C(=O)NCCNC(=O)c3cc(OCC4(c5ccccc5)CC(=C)C(=O)O4)nn3C)cc2c1 (configuration not stated) | 310 | 420 | Active | 270 | Active | Active | Active | 5440
C=C1CC(COc2cc(C(=O)O)n(C)n2)(c2ccc(-c3ccccc3)cc2)OC1=O (configuration not stated) | > 10000 | > 10000 | – | – | – | – | – | –
C=C1CC(COc2cc(C(=O)O)n(C)n2)(c2ccc(Cl)cc2)OC1=O (configuration not stated) | > 10000 | > 10000 | – | – | – | – | – | –
C=C(Br)C(=O)Nc1ccc2c(c1)cc(C(=O)NCCNC(=O)c1cc(OCC3(c4ccc(-c5ccccc5)cc4)CC(=C)C(=O)O3)nn1C)n2C (configuration not stated) | 280 | 360 | – | – | – | – | – | –
C=C1CC(C)(COc2cc(C(=O)O)n(C)n2)OC1=O (configuration not stated) | > 10000 | > 10000 | – | – | – | – | – | –
C=C(Br)C(=O)Nc1ccc2sc(C(=O)NCCNC(=O)c3cc(OCC4(c5ccc(Cl)cc5)CC(=C)C(=O)O4)nn3C)cc2c1 (configuration not stated) | 260 | 410 | Active | 290 | Active | Active | Active | 6820
C=C(Br)C(=O)Nc1ccc2[nH]c(C(=O)NCCNC(=O)c3cc(OCC4(c5ccc(-c6ccccc6)cc5)CC(=C)C(=O)O4)nn3C)cc2c1 (configuration not stated) | 360 | 480 | – | – | – | – | – | –
C=C(Br)C(=O)Nc1ccc2sc(C(=O)NCCNC(=O)c3cc(OCC4(C)CC(=C)C(=O)O4)nn3C)cc2c1 (configuration not stated) | 840 | 1020 | – | – | – | – | – | –
